High-throughput results: PubChem BioAssay, Sanford-Burnham Center for Chemical Genomics
Most compounds without a hit are left out; they make up all but 1.7% or so of the library.
SKN-1 block – blocks SKN-1 activity in C. elegans; C. elegans VP596 Pgst-4::GFP/RFP ratio, acrylamide-induced, 24 h; inhibition, % at 21.8 µM; 360,000 compounds, 0.49% hits; AID 624304;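 active = interference check ratio from 0.5 to 1.5 plus GFP to RFP signal ratio inhibition reaching or exceeding a fixed threshold, cut at about 30% in these data, passing the limit was not always enough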
MT1-MMP act inh – MT1-MMP (human) activation inhibition | HT1080 RFP-PRO-GFP cells, GFP/RFP ratio fluorescence, overnight; percent of plate control window, DMSO zero | AID 651647 | 360,000 compounds, 0.061% hits | GFP/RFP ratio change, % at 20 µM;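 active = GFP/RFP ratio change of at least 30% with cell ATP level not reduced by more than half and red fluorescence within 50% of control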
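Material – HT1080 RFP-PRO-GFP cells · Control set – DMSO wells and RFP-L50D-GFP cells · Incubation – overnight cell settling, then overnight compound exposure, 37 °C, 5% CO2 · Compound dosing – single-point 20 µM compound, 1% DMSO · Read-out – GFP/RFP fluorescence ratio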
eIF4H FP inh – inhibitors of RNA binding by human eIF4H; Q15056; eIF4H fluorescence polarization binding assay; inhibition, % at 35 µM; 290,000 compounds, 0.94% hits;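 also: calls also rest on retests at 20 µM and on dose response follow-up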
PABP1 MLLE inh – blocks PAM2 peptide binding to the PABP1 MLLE domain | P11940 | GST-MLLE / FITC-PAM2 fluorescence polarization | inhibition, % at 20 µM | 360,000 compounds, 0.36% hits | AID 588489; in the data active = inhibition above about 35%, passing the limit was not always enough;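 also: plate controls were DMSO wells with GST-MLLE for no effect and wells lacking GST-MLLE protein for full effect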
Target sequence (P11940 whole entry, looked up, the tested form may be a part): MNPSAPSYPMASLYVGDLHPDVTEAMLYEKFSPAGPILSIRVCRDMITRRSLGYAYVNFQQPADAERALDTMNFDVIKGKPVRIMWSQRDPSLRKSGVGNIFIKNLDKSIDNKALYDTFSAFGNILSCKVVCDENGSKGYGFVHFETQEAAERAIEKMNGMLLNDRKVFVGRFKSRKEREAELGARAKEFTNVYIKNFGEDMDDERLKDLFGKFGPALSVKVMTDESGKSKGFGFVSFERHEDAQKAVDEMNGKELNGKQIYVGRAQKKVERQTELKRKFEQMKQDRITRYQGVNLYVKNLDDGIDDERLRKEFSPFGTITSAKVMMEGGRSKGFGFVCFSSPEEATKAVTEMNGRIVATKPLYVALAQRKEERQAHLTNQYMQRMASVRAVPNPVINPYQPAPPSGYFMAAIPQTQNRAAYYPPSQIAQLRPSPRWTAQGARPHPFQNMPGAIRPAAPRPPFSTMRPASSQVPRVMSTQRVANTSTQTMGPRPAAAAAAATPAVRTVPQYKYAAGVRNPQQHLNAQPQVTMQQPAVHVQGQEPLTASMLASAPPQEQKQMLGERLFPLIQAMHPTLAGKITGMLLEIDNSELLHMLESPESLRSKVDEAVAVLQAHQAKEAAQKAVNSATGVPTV
PABP polyA inh – PABP-poly(A) binding inhibition | PABP-poly(A) RNA binding, fluorescence polarization | 290,000 compounds, 1% hits | P11940 | inhibition, % at 35 µM;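 also: calls also rest on retests at 20 µM and on dose response follow-up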
An asterisk follows results filed as active; ? = inconclusive; / = no result shown; + = active, no number. Unless noted, no rule for the calls is given here.

SMILES	SKN-1 block	MT1-MMP act inh	eIF4H FP inh	PABP1 MLLE inh	PABP polyA inh
Cc1ccc(NC(=S)NCCN(C2CCCCC2)C2CCCC2)cc1	-3	2	-1	-6	-10
COc1cccc(C2NC(=O)CCC2[N+](=O)[O-])c1 (stereo not given)	-14	3	2	2	10
COC(=O)CCC(=O)OC1(C)C(=O)C2=CN(Cc3ccc(OC)cc3)C(c3ccc(OC)cc3)=CC2=C(Br)C1=O (stereo not given)	-5	3	/	-29	/
COC(=O)N1CCCC(c2cc(C(=O)Nc3ccccc3Cl)no2)C1 (stereo not given)	12	-13	/	1	/
CSc1ccc(CN(C)C(=O)c2cccc(S(=O)(=O)NCc3ccccc3)c2)cc1	7	-1	25	7	57*
Brc1ccc(OCc2cn3ccccc3n2)cc1	48*	5	6	12	-1
[O-]C1=N/[N+](=C/c2ccccc2Cl)CC1	35*	7	6	18	-7
Cc1[nH]nc2c1C(c1ccc(-c3ccc(Cl)cc3)o1)C(C#N)=C(N)O2 (stereo not given)	-7	-4	18	-1	4
C=CCN1C(=O)CS/C1=C(\C#N)S(=O)(=O)c1ccc(C)cc1	34*	38	12	-20	12
O=C(/C=C/c1ccco1)N/C(=C\c1ccco1)C(=O)NCCc1nc2ccccc2[nH]1	12	-7	77*	-3	44*
O=C(CSc1ncnc2scc(-c3ccc(Cl)cc3)c12)NCc1ccc2c(c1)OCO2	46*	-2	2	-6	-6
N#Cc1c(-c2ccco2)cc(-c2ccccc2)[nH]c1=O	-6	-5	?	-104	101*
O=C(CSc1nc(-c2ccccc2)cs1)NC(=O)NCc1ccco1	10	-3	1	-1	14
Cc1ccc(OC(=O)CCC(=O)Nc2ccc(C)c(C)c2)cc1	0	1	/	12	/
Cc1cc(C)n(C(C)CC(=O)Nc2ccc3c(c2)OCCO3)n1 (stereo not given)	3	3	-1	-2	-8
CCN(CC)c1nc2cc(OC)ccc2cc1C#N	10	-104	?	-9	102*
CN1/C(=C\C(=O)COC(=O)Cn2nnc(-c3ccccc3)n2)C(C)(C)c2ccccc21	66	39*	6	-45	7
COc1ccc(CCNC(=O)[C@@H](NC(=O)N2CC(=O)Nc3ccccc32)C(C)C)cc1OC	7	2	-12	20	4
FC(F)(F)Oc1ccc(Nc2nc(N3CCOCC3)nc(N3CCOCC3)n2)cc1	3	-2	-13	2	5
Cc1ccc(-c2ccc(C3C(C#N)=C(N)Oc4n[nH]c(C)c43)o2)cc1 (stereo not given)	2	-9	54*	-16	76*
Cc1cc(C)c(S(=O)(=O)NCc2ccc3c(c2)cc(C)n3C)c(C)c1	58	40	40	27	5
CN1/C(=C\C=C2/C(=O)Oc3ccccc3C2=O)C(C)(C)c2ccccc21	/	/	?	/	-8
COC(=O)c1c(NC(=O)c2cccc([N+](=O)[O-])c2)sc(C(N)=O)c1C	22	-3	63*	5	28*
Cc1ccc(/C=C/c2nnc(-c3cccs3)o2)cc1	19	/	-2	-11	0
O=C(O)CSc1ncnc2sc3c(c12)CCC3	9	-9	60*	-1	10*
SMILES	SKN-1 block	MT1-MMP act inh	eIF4H FP inh	PABP1 MLLE inh	PABP polyA inh
Cc1cccc(OCC(=O)NCCCNC(=O)c2ccco2)c1	6	-4	3	15	-8
CC1CN(C(=S)c2cccc([N+](=O)[O-])c2)CC(C)O1 (stereo not given)	1	-2	-1	39*	-1
N#CC1=C2SCN(c3ccc(F)cc3)CN2C(=O)CC1c1cccc(F)c1 (stereo not given)	-4	-4	43*	-37	57
C/C(=N/NC(=O)c1cc2ccccc2cc1O)C1C(=O)c2ccccc2C1=O	18	-10	45	-36	54*
Clc1cccc(C2Nc3cccc4cccc(c34)N2)c1Cl	-18	2	103*	10	70*
Cc1sc2ncnc(N/N=C/c3cccc(O)c3)c2c1C	12	0	-2	1	3
Nc1nnc(CC(=O)N/N=C/c2cc([N+](=O)[O-])cc(Br)c2O)s1	-13	6	86*	-86	47*
O=C(NNc1c2ccccc2nc2ccccc12)c1ccc(O)cc1O	20	27	-7	-31	-2
CCOCC(=O)Nc1nnc(COc2ccc(Cl)cc2)s1	1	-1	4	37*	-6
O=C(O)CN1C(=O)C2C3CC(C2C1=O)C1C(c2ccc(Cl)cc2)c2sc(=O)[nH]c2SC31 (stereo not given)	2	-4	25	20	2
O=C(Nc1cccc(Cl)c1)c1cc(-c2ccco2)on1	39*	1	-7	-13	-6
Cc1ccccc1C(=O)Nc1ccnn1C1CCN(Cc2cnn(C(C)C)c2)CC1	8	2	2	-6	-4
CC(=O)Nc1nn(C)c2nc3cc(C)ccc3cc12	-15	4	-2	-4	-2
O=C(O)CCC(C(=O)O)n1c(O)c(C2=c3ccccc3=NC2=O)sc1=S (stereo not given)	3	-14	-3	40*	25
Cc1ccc(C(=O)NC(=S)Nc2ccc(N3CCN(C(=O)c4ccco4)CC3)cc2)cc1	20	-4	-6	40*	6
Cc1cccc(-n2c(N)cc(=O)nc2SCC(=O)Nc2cc(C)on2)c1	-14	-1	-6	40*	6
O=C(CNc1ccccc1)N/N=C/c1cn(-c2ccccc2)nc1-c1ccccc1	4	-2	+	-1	67*
Clc1ccc2c(c1)c1ccccc1n2CN1CCOCC1	12	-1	0	-12	0
CCOc1ccc(C(=O)NCC(=O)NNC(=O)c2ccco2)cc1OCC	8	-2	/	8	/
O=C(O)c1cc2ccccc2c(N=Nc2cccnc2)c1O	39*	2	-12	6	10
S=c1nc2c(n[nH]1)c1ccccc1n2CCc1ccccc1	-11	5	-10	39*	3
Cc1nn(CCc2nc(-c3ccco3)cs2)c2[nH]c(=O)cc(C(F)(F)F)c12	3	-3	45*	28	58*
CCOC(=O)c1ccc(Nc2ccc(C(C)=O)cc2)cc1	8	-1	/	-7	/
CS(=O)(=O)N(CC(=O)NC1CC1)C1CCCCC1	5	0	+	6	75
Cc1ccc2cc3c(NC(=O)c4cccnc4)nn(C)c3nc2c1	40*	6	9	-11	-7
